# In ChEMBL document CHEMBL5058577, “EUbOPEN Chemogenomics Library 2 (Multiplex)” (2022):
# System: Fibroblast
# Assay: Multiplex assay against human fibroblast
# Assay type: toxicity, cell-based
# In short: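 Values for tubulin, mitochondrial-mass and membrane-permeability phenotypes are per cents of cells with healthy nuclei. These cells were identified by CellPathfinder machine-learning gating of live cells that had been stained at seeding with Hoechst33342, BioTracker Green Microtubule Cytoskeleton Dye, MitoTracker Red and Annexin V Alexa Fluor 680 and imaged on a CQ1 microscope at 37°C and 5% CO2 after compound addition. The gating first set Hoechst high-intensity objects apart from normal cells, then split normal cells into healthy, pyknosed or fragmented nuclei, and pyknosed cells into mitotic or apoptotic.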
# [1] = 12 h, 1 µM, compound concentration 1 uM, replicate 1
# [2] = 12 h, 1 µM, compound concentration 1 uM, replicate 2
# [3] = 12 h, 10 µM, compound concentration 10 uM, replicate 1
# [4] = 12 h, 10 µM, compound concentration 10 uM, replicate 2
# [5] = 24 h, 1 µM, compound concentration 1 uM, replicate 1
# [6] = 24 h, 1 µM, compound concentration 1 uM, replicate 2
# [7] = 24 h, 10 µM, compound concentration 10 uM, replicate 1
# [8] = 24 h, 10 µM, compound concentration 10 uM, replicate 2
# [9] = 48 h, 1 µM, compound concentration 1 uM, replicate 1
# [10] = 48 h, 1 µM, compound concentration 1 uM, replicate 2
# [11] = 48 h, 10 µM, compound concentration 10 uM, replicate 1
# [12] = 48 h, 10 µM, compound concentration 10 uM, replicate 2
structure (smiles),measurement,setting,value
O=C(NCCNCC(O)COc1ccc(O)cc1)N1CCOCC1.O=C(NCCNCC(O)COc1ccc(O)cc1)N1CCOCC1.O=C(O)/C=C/C(=O)O (centres undefined) [XAMOTEROL FUMARATE],Population Apoptotic (%),[1],63%
same,Population Fragmented Nuclei (%),[1],15%
same,Population Healthy Nuclei (%),[1],67%
same,Population Hoechst High Intensity Objects (%),[1],2%
same,Population Membrane Permeable-Phenotype (%),[1],1%
same,Population Mitochondria Different-Phenotype (%),[1],4%
same,Population Mitotic Cells (%),[1],36%
same,Population Normal (%),[1],97%
same,Population Pyknosed Nuclei (%),[1],17%
same,Population Tubulin-Different-Phenotype (%),[1],24%
same,Total Cell Count,[1],114
same,Population Apoptotic (%),[2],43%
same,Population Fragmented Nuclei (%),[2],23%
same,Population Healthy Nuclei (%),[2],53%
same,Population Hoechst High Intensity Objects (%),[2],4%
same,Population Membrane Permeable-Phenotype (%),[2],16%
same,Population Mitochondria Different-Phenotype (%),[2],7%
same,Population Mitotic Cells (%),[2],56%
same,Population Normal (%),[2],95%
same,Population Pyknosed Nuclei (%),[2],23%
same,Population Tubulin-Different-Phenotype (%),[2],55%
same,Total Cell Count,[2],167
same,Population Apoptotic (%),[3],30%
same,Population Fragmented Nuclei (%),[3],21%
same,Population Healthy Nuclei (%),[3],64%
same,Population Hoechst High Intensity Objects (%),[3],4%
same,Population Membrane Permeable-Phenotype (%),[3],2%
same,Population Mitochondria Different-Phenotype (%),[3],5%
same,Population Mitotic Cells (%),[3],70%
same,Population Normal (%),[3],95%
same,Population Pyknosed Nuclei (%),[3],14%
same,Population Tubulin-Different-Phenotype (%),[3],32%
same,Total Cell Count,[3],143
same,Population Apoptotic (%),[4],17%
same,Population Fragmented Nuclei (%),[4],30%
same,Population Healthy Nuclei (%),[4],49%
same,Population Hoechst High Intensity Objects (%),[4],5%
same,Population Membrane Permeable-Phenotype (%),[4],4%
same,Population Mitochondria Different-Phenotype (%),[4],11%
same,Population Mitotic Cells (%),[4],82%
same,Population Normal (%),[4],94%
same,Population Pyknosed Nuclei (%),[4],20%
same,Population Tubulin-Different-Phenotype (%),[4],43%
same,Total Cell Count,[4],154
same,Population Apoptotic (%),[5],68%
same,Population Fragmented Nuclei (%),[5],20%
same,Population Healthy Nuclei (%),[5],63%
same,Population Hoechst High Intensity Objects (%),[5],1%
same,Population Membrane Permeable-Phenotype (%),[5],2%
same,Population Mitochondria Different-Phenotype (%),[5],2%
same,Population Mitotic Cells (%),[5],31%
same,Population Normal (%),[5],98%
same,Population Pyknosed Nuclei (%),[5],15%
same,Population Tubulin-Different-Phenotype (%),[5],25%
same,Total Cell Count,[5],121
same,Population Apoptotic (%),[6],50%
same,Population Fragmented Nuclei (%),[6],28%
same,Population Healthy Nuclei (%),[6],52%
same,Population Hoechst High Intensity Objects (%),[6],2%
same,Population Membrane Permeable-Phenotype (%),[6],18%
same,Population Mitochondria Different-Phenotype (%),[6],6%
same,Population Mitotic Cells (%),[6],50%
same,Population Normal (%),[6],97%
same,Population Pyknosed Nuclei (%),[6],19%
same,Population Tubulin-Different-Phenotype (%),[6],63%
same,Total Cell Count,[6],149
same,Population Apoptotic (%),[7],62%
same,Population Fragmented Nuclei (%),[7],20%
same,Population Healthy Nuclei (%),[7],67%
same,Population Hoechst High Intensity Objects (%),[7],1%
same,Population Membrane Permeable-Phenotype (%),[7],0%
same,Population Mitochondria Different-Phenotype (%),[7],0%
same,Population Mitotic Cells (%),[7],37%
same,Population Normal (%),[7],98%
same,Population Pyknosed Nuclei (%),[7],12%
same,Population Tubulin-Different-Phenotype (%),[7],31%
same,Total Cell Count,[7],135
same,Population Apoptotic (%),[8],42%
same,Population Fragmented Nuclei (%),[8],34%
same,Population Healthy Nuclei (%),[8],54%
same,Population Membrane Permeable-Phenotype (%),[8],5%
same,Population Mitochondria Different-Phenotype (%),[8],8%
same,Population Mitotic Cells (%),[8],57%
same,Population Pyknosed Nuclei (%),[8],11%
same,Population Tubulin-Different-Phenotype (%),[8],41%
same,Total Cell Count,[8],172
same,Population Apoptotic (%),[9],65%
same,Population Fragmented Nuclei (%),[9],27%
same,Population Healthy Nuclei (%),[9],57%
same,Population Hoechst High Intensity Objects (%),[9],1%
same,Population Membrane Permeable-Phenotype (%),[9],1%
same,Population Mitochondria Different-Phenotype (%),[9],2%
same,Population Mitotic Cells (%),[9],35%
same,Population Normal (%),[9],98%
same,Population Pyknosed Nuclei (%),[9],15%
same,Population Tubulin-Different-Phenotype (%),[9],21%
same,Total Cell Count,[9],131
same,Population Apoptotic (%),[10],40%
same,Population Fragmented Nuclei (%),[10],42%
same,Population Healthy Nuclei (%),[10],46%
same,Population Hoechst High Intensity Objects (%),[10],2%
same,Population Membrane Permeable-Phenotype (%),[10],7%
same,Population Mitochondria Different-Phenotype (%),[10],4%
same,Population Mitotic Cells (%),[10],60%
same,Population Normal (%),[10],97%
same,Population Pyknosed Nuclei (%),[10],10%
same,Population Tubulin-Different-Phenotype (%),[10],65%
same,Total Cell Count,[10],140
same,Population Apoptotic (%),[11],56%
same,Population Fragmented Nuclei (%),[11],25%
same,Population Healthy Nuclei (%),[11],62%
same,Population Hoechst High Intensity Objects (%),[11],4%
same,Population Membrane Permeable-Phenotype (%),[11],1%
same,Population Mitochondria Different-Phenotype (%),[11],3%
same,Population Mitotic Cells (%),[11],43%
same,Population Normal (%),[11],95%
same,Population Pyknosed Nuclei (%),[11],11%
same,Population Tubulin-Different-Phenotype (%),[11],33%
same,Total Cell Count,[11],144
same,Population Apoptotic (%),[12],52%
same,Population Fragmented Nuclei (%),[12],33%
same,Population Healthy Nuclei (%),[12],54%
same,Population Hoechst High Intensity Objects (%),[12],3%
same,Population Membrane Permeable-Phenotype (%),[12],6%
same,Population Mitochondria Different-Phenotype (%),[12],4%
same,Population Mitotic Cells (%),[12],47%
same,Population Normal (%),[12],96%
same,Population Tubulin-Different-Phenotype (%),[12],48%
same,Total Cell Count,[12],157
